Calls of active or inactive are those of the source. The calls are words filed in the database; no cut-off is given here.
Key:
[1] = biological target: T1, Protein cereblon/Bromodomain-containing protein 2/Cullin-4A (Homo sapiens) (UniProt P25440+Q96SW2+Q13619); assay: Induction of cereblon/cullin 4A-mediated BRD2 degradation in human RS4:11 cells at 30 to 1000 nM after 3 hrs by Western blot method; assay type: cell-based
In short: (§1)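 RS4;11 cells (2 × 10⁶/well) treated for 3 h at the indicated concentrations. Lysed in RIPA with protease inhibitors and immunoblotted for BRD2, BRD3 and BRD4 with specific antibodies.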

[2] = biological target: T2, Protein cereblon/Bromodomain-containing protein 3/Cullin-4A (Homo sapiens) (UniProt Q15059+Q96SW2+Q13619); assay: Induction of cereblon/cullin 4A-mediated BRD3 degradation in human RS4:11 cells at 30 to 1000 nM after 3 hrs by Western blot method; assay type: cell-based
T2 sequence (Q13619 whole entry, looked up): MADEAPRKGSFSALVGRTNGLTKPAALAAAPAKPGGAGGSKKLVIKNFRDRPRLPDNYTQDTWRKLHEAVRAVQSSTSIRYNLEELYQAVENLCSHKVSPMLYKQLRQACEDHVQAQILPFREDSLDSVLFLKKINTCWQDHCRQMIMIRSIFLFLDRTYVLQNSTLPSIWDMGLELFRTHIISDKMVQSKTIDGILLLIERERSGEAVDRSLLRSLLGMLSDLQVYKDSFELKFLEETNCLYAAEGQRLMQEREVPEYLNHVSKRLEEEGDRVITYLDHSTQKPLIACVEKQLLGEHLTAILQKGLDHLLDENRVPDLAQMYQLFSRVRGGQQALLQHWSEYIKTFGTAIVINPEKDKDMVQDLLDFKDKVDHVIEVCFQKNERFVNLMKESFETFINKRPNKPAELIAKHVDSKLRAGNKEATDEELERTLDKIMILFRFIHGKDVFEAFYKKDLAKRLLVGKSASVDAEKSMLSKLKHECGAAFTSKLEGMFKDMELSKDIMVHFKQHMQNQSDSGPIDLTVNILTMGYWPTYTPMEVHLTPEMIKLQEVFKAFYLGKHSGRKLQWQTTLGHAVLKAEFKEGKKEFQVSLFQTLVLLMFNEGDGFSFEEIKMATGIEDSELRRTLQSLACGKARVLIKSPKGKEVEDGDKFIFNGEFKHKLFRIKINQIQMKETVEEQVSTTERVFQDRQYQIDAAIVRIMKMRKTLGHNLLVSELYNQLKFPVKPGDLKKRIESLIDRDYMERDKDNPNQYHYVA
T2 sequence (Q15059 whole entry, looked up): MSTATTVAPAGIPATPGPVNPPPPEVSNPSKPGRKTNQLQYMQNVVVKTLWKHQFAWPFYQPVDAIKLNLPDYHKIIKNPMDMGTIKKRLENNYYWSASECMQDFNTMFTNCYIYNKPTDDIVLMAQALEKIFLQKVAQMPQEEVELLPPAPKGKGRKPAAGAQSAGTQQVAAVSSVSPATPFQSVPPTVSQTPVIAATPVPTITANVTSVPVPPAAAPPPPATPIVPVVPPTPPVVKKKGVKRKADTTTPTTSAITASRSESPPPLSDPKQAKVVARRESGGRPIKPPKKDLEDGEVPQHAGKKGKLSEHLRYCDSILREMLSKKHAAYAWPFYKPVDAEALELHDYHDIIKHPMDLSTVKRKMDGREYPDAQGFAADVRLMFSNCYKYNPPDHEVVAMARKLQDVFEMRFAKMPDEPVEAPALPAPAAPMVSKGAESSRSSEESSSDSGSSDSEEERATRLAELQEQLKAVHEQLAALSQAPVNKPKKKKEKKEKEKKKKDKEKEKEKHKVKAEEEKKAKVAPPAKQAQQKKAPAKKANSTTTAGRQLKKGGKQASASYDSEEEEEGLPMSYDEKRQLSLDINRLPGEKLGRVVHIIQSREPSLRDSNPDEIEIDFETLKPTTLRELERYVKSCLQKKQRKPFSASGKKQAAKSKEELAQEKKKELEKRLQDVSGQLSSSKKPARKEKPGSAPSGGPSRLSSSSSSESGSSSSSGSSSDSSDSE
T2 sequence (Q96SW2 whole entry, looked up): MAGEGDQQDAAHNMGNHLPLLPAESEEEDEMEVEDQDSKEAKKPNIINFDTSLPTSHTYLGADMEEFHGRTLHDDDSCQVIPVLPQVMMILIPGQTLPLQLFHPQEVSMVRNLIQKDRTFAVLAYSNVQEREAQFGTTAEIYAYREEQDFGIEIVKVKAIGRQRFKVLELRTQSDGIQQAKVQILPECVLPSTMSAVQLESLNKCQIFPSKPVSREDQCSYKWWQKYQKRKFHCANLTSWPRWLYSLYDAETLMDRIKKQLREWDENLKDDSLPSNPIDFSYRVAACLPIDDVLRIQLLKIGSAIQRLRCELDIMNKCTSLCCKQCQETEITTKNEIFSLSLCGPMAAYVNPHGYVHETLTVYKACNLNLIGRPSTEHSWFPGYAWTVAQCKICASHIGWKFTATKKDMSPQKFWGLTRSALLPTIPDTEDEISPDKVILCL
In short: (§2)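 Western blot of RS4;11 cells (2 × 10⁶ cells/well) in RPMI 1640 with 10% FBS, 37 °C, 5% CO₂, used within three months of thawing. Compound exposure was 3 h or 24 h at the indicated concentrations. Cells were lysed in RIPA with protease inhibitors, and BRD2, BRD3 and BRD4 were detected with specific antibodies, with GAPDH as loading control.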

[3] = tested on: MOLM-13; assay: Cytotoxicity against human MOLM13 cells assessed as cell growth inhibition after 4 days by WST-8 assay; assay type: functional, cell-based; conditions: MOLM-13, 96 h
[4] = tested on: RS4-11; assay: Cytotoxicity against human RS4:11 cells assessed as cell growth inhibition after 4 days by WST-8 assay; assay type: functional, cell-based; conditions: RS4-11, 96 h
[5] = biological target: T3, Protein cereblon/Bromodomain-containing protein 4/Cullin-4A (Homo sapiens) (UniProt O60885+Q96SW2+Q13619); assay: Induction of cereblon/cullin 4A-mediated BRD4 degradation in human RS4:11 cells at 30 to 1000 nM after 3 hrs by Western blot method; assay type: cell-based; in short: as §2
[6] = biological target: T1, Protein cereblon/Bromodomain-containing protein 2/Cullin-4A (Homo sapiens); assay: Induction of cereblon/cullin 4A-mediated BRD2 degradation in human RS4:11 cells after 3 hrs by Western blot method; assay type: cell-based; in short: as §1
[7] = biological target: T3, Protein cereblon/Bromodomain-containing protein 4/Cullin-4A (Homo sapiens); assay: Induction of cereblon/cullin 4A-mediated BRD4 degradation in human RS4:11 cells after 3 hrs by Western blot method; assay type: cell-based; in short: as §2
[8] = biological target: T2, Protein cereblon/Bromodomain-containing protein 3/Cullin-4A (Homo sapiens); assay: Induction of cereblon/cullin 4A-mediated BRD3 degradation in human RS4:11 cells after 3 hrs by Western blot method; assay type: cell-based; in short: as §1
[9] = biological target: T2, Protein cereblon/Bromodomain-containing protein 3/Cullin-4A (Homo sapiens); assay: Induction of cereblon/cullin 4A-mediated BRD3 degradation in human MOLM13 cells after 3 hrs by Western blot method; assay type: cell-based
[10] = biological target: T1, Protein cereblon/Bromodomain-containing protein 2/Cullin-4A (Homo sapiens); assay: Induction of cereblon/cullin 4A-mediated BRD2 degradation in human MOLM13 cells after 3 hrs by Western blot method; assay type: cell-based
[11] = biological target: T3, Protein cereblon/Bromodomain-containing protein 4/Cullin-4A (Homo sapiens); assay: Induction of cereblon/cullin 4A-mediated BRD4 degradation in human MOLM13 cells after 3 hrs by Western blot method; assay type: cell-based

T1 sequence (P25440 whole entry, looked up): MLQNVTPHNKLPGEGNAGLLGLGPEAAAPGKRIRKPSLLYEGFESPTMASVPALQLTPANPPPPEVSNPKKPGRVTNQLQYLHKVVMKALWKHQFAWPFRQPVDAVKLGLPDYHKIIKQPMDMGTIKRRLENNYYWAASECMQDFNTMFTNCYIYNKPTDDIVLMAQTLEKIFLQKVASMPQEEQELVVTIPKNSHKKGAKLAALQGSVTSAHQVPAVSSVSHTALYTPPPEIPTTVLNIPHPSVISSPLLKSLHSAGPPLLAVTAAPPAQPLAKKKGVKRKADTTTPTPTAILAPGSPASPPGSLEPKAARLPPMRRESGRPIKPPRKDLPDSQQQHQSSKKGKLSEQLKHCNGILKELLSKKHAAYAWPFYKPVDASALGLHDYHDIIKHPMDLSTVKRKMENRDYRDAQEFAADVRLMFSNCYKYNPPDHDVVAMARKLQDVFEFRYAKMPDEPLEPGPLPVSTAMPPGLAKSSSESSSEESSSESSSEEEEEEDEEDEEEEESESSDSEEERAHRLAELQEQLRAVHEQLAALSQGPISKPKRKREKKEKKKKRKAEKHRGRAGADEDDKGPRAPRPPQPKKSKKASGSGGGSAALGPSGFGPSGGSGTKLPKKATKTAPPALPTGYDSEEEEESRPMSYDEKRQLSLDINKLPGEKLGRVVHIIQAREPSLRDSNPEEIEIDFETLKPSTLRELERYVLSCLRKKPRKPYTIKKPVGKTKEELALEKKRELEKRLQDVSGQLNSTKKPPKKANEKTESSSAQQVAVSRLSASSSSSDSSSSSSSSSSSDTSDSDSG
T1 sequence (Q13619 whole entry, looked up): as the sequence (Q13619 whole entry, looked up) above
T1 sequence (Q96SW2 whole entry, looked up): as the sequence (Q96SW2 whole entry, looked up) above

Row | Compound | IC50 [3] [nM] | IC50 [4] [nM] | also measured
1 | CCn1nc(C2CC2)cc1Nc1nc(C(=O)NCCCCCc2cccc3c2CN(C2CCC(=O)N(C)C2=O)C3=O)nc2[nH]c3cc(-c4c(C)noc4C)c(OC)cc3c12 (stereo not given) | 83.4 | 35.1 | Activity [1]: inactive; Activity [2]: inactive; Activity [5]: inactive
2 | CCn1nc(C2CC2)cc1Nc1nc(C(=O)NCCCCCCc2cccc3c2CN(C2CCC(=O)NC2=O)C3=O)nc2[nH]c3cc(-c4c(C)noc4C)c(OC)cc3c12 (stereo not given) | 1 | 0.037 | Activity [6]: Dose-dependent effect; Activity [7]: Dose-dependent effect; Activity [8]: Dose-dependent effect
3 | CCn1nc(C2CC2)cc1Nc1nc(C(=O)NCCCCc2cccc3c2CN(C2CCC(=O)NC2=O)C3=O)nc2[nH]c3cc(-c4c(C)noc4C)c(OC)cc3c12 (stereo not given) | 13.7 | 0.98 | Activity [6]: Dose-dependent effect; Activity [7]: Dose-dependent effect; Activity [8]: Dose-dependent effect
4 | CCn1nc(C2CC2)cc1Nc1nc(C(=O)NCCCCCCCOc2cccc3c2C(=O)N(C2CCC(=O)NC2=O)C3=O)nc2[nH]c3cc(-c4c(C)noc4C)c(OC)cc3c12 (stereo not given) | 3.9 | 0.48 | –
5 | CCn1nc(C2CC2)cc1Nc1nc(C(=O)NCCCCCNc2cccc3c2C(=O)N(C2CCC(=O)NC2=O)C3=O)nc2[nH]c3cc(-c4c(C)noc4C)c(OC)cc3c12 (stereo not given) | 2.1 | 0.14 | Activity [9]: Active; Activity [10]: Active; Activity [11]: Active
6 | CCn1nc(C2CC2)cc1Nc1nc(C(=O)NCCCCCCCNc2cccc3c2C(=O)N(C2CCC(=O)NC2=O)C3=O)nc2[nH]c3cc(-c4c(C)noc4C)c(OC)cc3c12 (stereo not given) | 1.2 | 0.2 | Activity [9]: Active; Activity [10]: Active; Activity [11]: Active
7 | CCn1nc(C2CC2)cc1Nc1nc(C(=O)NCCNc2cccc3c2C(=O)N(C2CCC(=O)NC2=O)C3=O)nc2[nH]c3cc(-c4c(C)noc4C)c(OC)cc3c12 (stereo not given) | 68.7 | 4.8 | –
8 | CCn1nc(C2CC2)cc1Nc1nc(C(=O)NCCCCCCc2cccc3c2C(=O)N(C2CCC(=O)NC2=O)C3=O)nc2[nH]c3cc(-c4c(C)noc4C)c(OC)cc3c12 (stereo not given) | 2.5 | 0.17 | –
9 | CCn1nc(C2CC2)cc1Nc1nc(C(=O)NCCCNc2cccc3c2C(=O)N(C2CCC(=O)NC2=O)C3=O)nc2[nH]c3cc(-c4c(C)noc4C)c(OC)cc3c12 (stereo not given) | 9.5 | 2.4 | –
10 | CCn1nc(C2CC2)cc1Nc1nc(C(=O)NCCCCNC(=O)CNc2cccc3c2C(=O)N(C2CCC(=O)NC2=O)C3=O)nc2[nH]c3cc(-c4c(C)noc4C)c(OC)cc3c12 (stereo not given) | 19.9 | 2.5 | –
